Measurements: ChEMBL document CHEMBL5033992, “Discovery and Synthesis of a Pyrimidine-Based Aurora Kinase Inhibitor to Reduce Levels of MYC Oncoproteins” (J Med Chem, 2021)
Active and inactive are the calls of the source. No cut-off for these calls is given here.

Experiments:
[1] = Half life in ICR mouse at 2 mg/kg, iv measured up to 24 hrs by LC-MS/MS analysis; assay type: ADME, organism-based; conditions: in vivo
[2] = Volume of distribution at steady state in ICR mouse at 2 mg/kg, iv measured up to 24 hrs by LC-MS/MS analysis; assay type: ADME, organism-based; conditions: in vivo, read-out: Vdss
[3] = AUC (0 to inf) in ICR mouse at 2 mg/kg, iv measured up to 24 hrs by LC-MS/MS analysis; assay type: ADME, organism-based; parameters: route intravenous, dose 2 mg/kg, time <=24; conditions: in vivo; for AUC(0-inf): ICR
[4] = Half life in ICR mouse at 10 mg/kg, po measured up to 24 hrs by LC-MS/MS analysis; assay type: ADME, organism-based; conditions: in vivo
[5] = Cmax in ICR mouse at 10 mg/kg, po measured up to 24 hrs by LC-MS/MS analysis; assay type: ADME, organism-based; parameters: route oral, dose 10 mg/kg, time <=24; conditions: in vivo
[6] = Tmax in ICR mouse at 10 mg/kg, po measured up to 24 hrs by LC-MS/MS analysis; assay type: ADME, organism-based; conditions: in vivo
[7] = AUC (0 to inf) in ICR mouse at 10 mg/kg, po measured up to 24 hrs by LC-MS/MS analysis; assay type: ADME, organism-based; parameters: route oral, dose 10 mg/kg, time <=24; conditions: in vivo
[8] = molecular target: T1, Aurora kinase A (Homo sapiens) (UniProt O14965); assay: Inhibition of recombinant GST-tagged N-terminal truncated human Aurora A (123 to 401 residues) expressed in Sf9 insect cell using tetra-LRRASLG peptide as substrate at 100 nM incubated for 120 mins by Kinase-Glo plus luminescent kinase assay relative to control
T1 sequence (whole entry): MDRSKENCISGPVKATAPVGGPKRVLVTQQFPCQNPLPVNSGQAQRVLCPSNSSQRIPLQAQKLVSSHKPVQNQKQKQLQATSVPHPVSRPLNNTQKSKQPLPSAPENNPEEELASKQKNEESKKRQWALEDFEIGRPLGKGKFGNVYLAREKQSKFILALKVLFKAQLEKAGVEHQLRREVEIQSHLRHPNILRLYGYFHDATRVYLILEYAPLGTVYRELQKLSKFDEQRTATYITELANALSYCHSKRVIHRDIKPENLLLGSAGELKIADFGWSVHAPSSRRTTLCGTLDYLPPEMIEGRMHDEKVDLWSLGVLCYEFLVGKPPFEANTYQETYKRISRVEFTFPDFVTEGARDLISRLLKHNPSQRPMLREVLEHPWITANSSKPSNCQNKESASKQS

[9] = Effect on cMYC protein expression level in human NCI-H82 cells assessed as fold change at 1 uM incubated for 24 hrs by Western blot analysis relative to control; assay type: functional
How it was run: (§1)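 Cells treated with compound at various concentrations for 24 h, then washed in PBS, lysed in Laemmli buffer and boiled 10 min. Lysates run on SDS-PAGE, transferred to PVDF and probed with antibodies, then AP- or HRP-conjugated secondaries with chemiluminescent detection. Loading control β-actin. NCI-H82 grown in RPMI1640 and SK-N-BE(2) in MEM, each with 10% FBS. Relative levels quantified from triplicate experiments.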

[10] = Effect on MYCN protein expression level in human SKNBE2 cells assessed as fold change at 1 uM incubated for 24 hrs by Western blot analysis relative to control; assay type: functional, SK-N-BE(2); how it was run: as §1
NCI-H82 [11] = assay: Growth inhibition of human NCI-H82 cells assessed as reduction in cell viability after 72 hrs by PrestoBlue Cell Viability assay; assay type: functional, cell-based; conditions: NCI-H82, 72 h
How it was run: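 Cells seeded at 5000–10,000 per well, grown 24 h in RPMI1640 with 10% FBS and antibiotics, then exposed to compound at 0–10 μM for 72 h. Viability read by PrestoBlue fluorescence. IC50 from triplicate eight-point titration.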

SK-N-BE(2) [12] = assay: Growth inhibition of human SKNBE2 cells assessed as reduction in cell viability after 24 hrs by PrestoBlue Cell Viability assay; conditions: SKNBE2, 24 h
[13] = Clearance in ICR mouse at 2 mg/kg, iv measured up to 24 hrs by LC-MS/MS analysis; assay type: ADME, organism-based; conditions: in vivo
[14] = Oral bioavailability in ICR mouse at 10 mg/kg measured up to 24 hrs by LC-MS/MS analysis; assay type: ADME, organism-based; conditions: in vivo
[15] = molecular target: Aurora kinase B (Homo sapiens) (UniProt Q96GD4); assay: Inhibition of Aurora B phosphorylation in human NCI-H82 cells assessed as reduction in phosphorylation at Thr 232 residue at 50 to 1000 nM after 24 hrs by Western blot analysis; assay type: cell-based; conditions: dose 50-1000 nM; how it was run: as §1
Aurora kinase B (Homo sapiens), sequence (Q96GD4 whole entry): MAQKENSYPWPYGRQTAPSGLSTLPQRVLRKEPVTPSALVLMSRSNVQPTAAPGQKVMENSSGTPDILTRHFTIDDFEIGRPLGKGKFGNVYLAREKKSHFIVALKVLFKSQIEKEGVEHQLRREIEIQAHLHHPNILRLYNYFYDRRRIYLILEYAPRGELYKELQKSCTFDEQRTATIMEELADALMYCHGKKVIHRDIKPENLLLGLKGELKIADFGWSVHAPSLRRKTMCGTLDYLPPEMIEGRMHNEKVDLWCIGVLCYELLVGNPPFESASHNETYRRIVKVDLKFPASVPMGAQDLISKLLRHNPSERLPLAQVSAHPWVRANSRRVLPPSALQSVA

NCI-H82 [16] = assay: Inhibition of Histone H3 phosphorylation in human NCI-H82 cells assessed as reduction in phosphorylation at Ser 10 residue at 50 to 1000 nM after 24 hrs by Western blot analysis; assay type: cell-based; conditions: dose 50-1000 nM; how it was run: as §1
[17] = molecular target: Aurora kinase B (Homo sapiens) (UniProt Q96GD4); assay: Inhibition of Aurora B phosphorylation in human SKNBE2 cells assessed as reduction in phosphorylation at Thr 232 residue at 50 to 1000 nM after 24 hrs by Western blot analysis; assay type: cell-based; conditions: dose 50-1000 nM; how it was run: as §1
SKNBE2 = assay: Inhibition of Histone H3 phosphorylation in human SKNBE2cells assessed as reduction in phosphorylation at Ser 10 residue at 50 to 1000 nM after 24 hrs by Western blot analysis; conditions: dose 50-1000 nM; how it was run: as §1
NCI-H82 [18] = assay: Down regulation of Cyclin B1 expression in human NCI-H82 cells at 50 to 1000 nM after 24 hrs by Western blot analysis; assay type: functional, cell-based; conditions: dose 50-1000 nM; how it was run: as §1
SK-N-BE(2) [19] = assay: Down regulation of Cyclin B1 expression in human SKNBE2 cells at 50 to 1000 nM after 24 hrs by Western blot analysis; assay type: functional, cell-based; conditions: dose 50-1000 nM; how it was run: as §1
NCI-H446 [20] = assay: Induction of apoptosis in human NCI-H446 cells xenografted in athymic nu/nu nude mouse assessed as increase in cleaved PARP1 protein expression level at 100 mg/kg, po measured up to 24 hrs by Western blot analysis; conditions: time hrs <=24
[21] = Inhibition of Histone H3 phosphorylation in human NCI-H446 cells xenografted in assessed as reduction in phosphorylation at Ser 10 residue at 100 mg/kg, po measured upto 8 hrs by western blot analysis relative to control
NCI-H82 [22] = assay: Induction of cell cycle arrest in human NCI-H82 cells at 1 uM after 24 hrs by Propidium iodide staining based flow cytometric analysis; assay type: functional
NCI-H446 [23] = assay: Anti-tumor activity against human NCI-H446 cells xenografted in athymic nu/nu nude mouse assessed as reduction in tumor volume at 50 to 100 mg/kg, po administered at 5 on-2-off for 2 to 4 weeks; assay type: functional, organism-based; conditions: dose 50-100 mg/kg, time 2-4 weeks
How it was run: (§2)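 Male athymic nu/nu mice, 6 weeks old, inoculated subcutaneously with 1 × 10⁶ NCI-H446 cells in saline with 50% Matrigel. Dosing IV or oral, vehicle 5% dimethylacetamide/95% PEG400, on a 5-on-2-off schedule for 2–4 weeks once tumors reached ≥200 mm³. Caliper volume = length × width²/2; tumors and body weight measured at least twice weekly. ANOVA with Student–Newman–Keuls, P < 0.05.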

[24] = Toxicity in athymic nu/nu nude mouse xenografted with NCI-H446 cells assessed as reduction in body weight at 50 to 100 mg/kg, po administered at 5 on-2-off for 2 to 4 weeks relative to control; assay type: organism-based; parameters: scale not given: the % may be the effect or the level left; conditions: in vivo, dose lower 50 mg/kg, time lower 2 weeks, dose upper 100 mg/kg, time upper 4 weeks; how it was run: as §2

CCC(=O)n1nc(Nc2cc(N3CCN(CC)CC3)nc(N[C@H]3CCN(C(=O)c4ccc(Cl)cc4F)C3)n2)cc1C
half-life [1]: 1 h
Vd [2]: 0.9 L/kg
AUC ([3]; 24 h): 351 ng·h/mL
half-life [4]: 1.9 h
Cmax [5]: 114 ng/mL
Tmax [6]: 0.4 h
AUC(0-inf) [7]: 243 ng·h/mL

CCN1CCN(c2cc(Nc3cc(C)[nH]n3)nc(N[C@H]3CCN(C(=O)c4cc(F)c(Cl)c(F)c4)C3)n2)CC1
inhibition [8]: < 50%

CCOC(=O)n1nc(Nc2cc(N3CCN(CC)CC3)nc(N[C@H]3CCN(C(=O)c4ccc(Cl)cc4F)C3)n2)cc1C
half-life [4]: 2.3 h
Cmax [5]: 274 ng/mL
Tmax [6]: 0.4 h
AUC(0-inf) [7]: 961 ng·h/mL

Cc1cc(Nc2cc(N3CC[C@H](N(C)C)C3)nc(N[C@H]3CCN(C(=O)c4cccc(Cl)c4F)C3)n2)n[nH]1
fold change (FC) [9]: 0.996
fold change (FC) [10]: 0.809

Cc1cc(Nc2cc(N(C)CCN(C)C)nc(N[C@H]3CCN(C(=O)c4cccc(Cl)c4F)C3)n2)n[nH]1
fold change (FC) [9]: 0.911
fold change (FC) [10]: 0.805

CCN1CCN(c2cc(Nc3cc(C)[nH]n3)nc(N[C@H]3CCN(C(=O)c4ccccc4)C3)n2)CC1
fold change (FC) [9]: 0.93
fold change (FC) [10]: 0.919

CCN1CCN(c2cc(Nc3cc(C)[nH]n3)nc(N[C@H]3CCN(C(=O)c4cc(F)c(F)cc4F)C3)n2)CC1
inhibition [8]: < 50%

CCN1CCN(C(=O)Cc2ccc(Nc3ncc(F)c(Nc4ccc(C(=O)Nc5ccccc5Cl)cc4)n3)cc2)CC1
IC50 (NCI-H82 [11]): 1 nM
IC50 (SK-N-BE(2) [12]): 1 nM

CCN1CCN(c2cc(Nc3cc(C)[nH]n3)nc(N[C@H]3CCN(C(=O)c4ccc(C(F)(F)F)cc4F)C3)n2)CC1
inhibition [8]: < 50%

CCN1CCN(c2cc(Nc3cc(C)nn3C(=O)OC(C)(C)C)nc(N[C@H]3CCN(C(=O)c4ccc(Cl)cc4F)C3)n2)CC1
half-life [1]: 5 h
clearance [13]: 38 mL/min/kg
Vd [2]: 4.9 L/kg
AUC(0-inf) [3]: 780 ng·h/mL
half-life [4]: 3.3 h
Cmax [5]: 690 ng/mL
Tmax [6]: 0.5 h
AUC(0-inf) [7]: 1130 ng·h/mL
bioavailability [14]: 28.9%

COc1cc(Nc2ncc3c(n2)-c2ccc(Cl)cc2C(c2c(F)cccc2OC)=NC3)ccc1C(=O)O [ALISERTIB]
inhibition [15]: Dose-Dependent Effect
inhibition (NCI-H82 [16]): Active
inhibition [17]: Dose-Dependent Effect
inhibition (SKNBE2): Active
Activity (NCI-H82 [18]): Active
Activity (SK-N-BE(2) [19]): Active
Activity (NCI-H446 [20]): Active
inhibition in vivo at 100 mg/kg [21]: > 90%

CCN1CCN(c2cc(Nc3cc(C)[nH]n3)nc(N[C@H]3CCN(C(=O)c4ccc(Cl)nc4F)C3)n2)CC1
inhibition [8]: < 50%

CCN1CCN(c2cc(Nc3cc(C)[nH]n3)nc(N[C@H]3CCN(C(=O)c4cccc(Cl)c4F)C3)n2)CC1
fold change (FC) [10]: 0.741

Cc1cc(Nc2cc(N3CC(N(C)C)C3)nc(N[C@H]3CCN(C(=O)c4cccc(Cl)c4F)C3)n2)n[nH]1
fold change (FC) [9]: 1.084
fold change (FC) [10]: 0.754

CCN1CCN(c2cc(Nc3cc(C)nn3C(=O)C(C)(C)C)nc(N[C@H]3CCN(C(=O)c4ccc(Cl)cc4F)C3)n2)CC1
half-life [1]: 5.5 h
clearance [13]: 73.3 mL/min/kg
Vd [2]: 18.8 L/kg
AUC(0-inf) [3]: 401 ng·h/mL
half-life [4]: 2.2 h
Cmax [5]: 36.1 ng/mL
Tmax [6]: 1.4 h
AUC(0-inf) [7]: 157 ng·h/mL
bioavailability [14]: 7.8%

CCN(CCCOc1ccc2c(Nc3cc(CC(=O)Nc4cccc(F)c4)[nH]n3)ncnc2c1)CCOP(=O)(O)O [BARASERTIB]
IC50 (NCI-H82 [11]): 1 nM
Activity (NCI-H82 [22]): Active
IC50 (SK-N-BE(2) [12]): 1 nM

Cc1cc(Nc2cc(N3CCN(C)CC3)nc(N[C@H]3CCN(C(=O)c4cccc(Cl)c4F)C3)n2)n[nH]1
fold change (FC) [9]: 0.843
fold change (FC) [10]: 0.815

CCN1CCN(c2cc(Nc3cc(C)[nH]n3)nc(N[C@H]3CCN(S(=O)(=O)c4ccc(Cl)cc4F)C3)n2)CC1
inhibition [8]: < 50%

CCOC(=O)n1nc(C)cc1Nc1cc(N2CCN(CC)CC2)nc(N[C@H]2CCN(C(=O)c3ccc(Cl)cc3F)C2)n1
half-life [1]: 5.8 h
clearance [13]: 20 mL/min/kg
Vd [2]: 2.8 L/kg
AUC(0-inf) [3]: 1480 ng·h/mL
half-life [4]: 2.7 h
Cmax [5]: 1090 ng/mL
Tmax [6]: 0.3 h
AUC(0-inf) [7]: 4050 ng·h/mL
bioavailability [14]: 54.5%
Activity (NCI-H446 [23]): Dose-Dependent Effect
Activity [24]: < 5%
